{"data": "Measured values of several laboratories", "target": "Protein kinase C alpha type (PRKCA, Homo sapiens, UniProt P17252)"}
{"SMILES": "FC(F)c1nc2ccccc2n1-c1nc(N2CCOCC2)nc(N2CCOCC2)n1", "test": "enzyme activity, inhibitor", "conditions": "10 µM", "measurement": "remaining activity", "result": "86%"}
{"SMILES": "Cc1ccc(Nc2nccc(N(C)c3ccc4c(C)n(C)nc4c3)n2)cc1S(N)(=O)=O", "test": "enzyme activity, inhibitor", "conditions": "10 µM", "measurement": "inhibition", "result": "10%"}
{"SMILES": "Cc1ccc(NC(=O)c2ccc(C)c(C(F)(F)F)c2)cc1C#Cc1nn(C2CCC(O)CC2)c2ncnc(N)c12 (stereo not shown)", "test": "cell-free assay", "conditions": "10 µM", "measurement": "remaining signal", "result": "110%"}
{"SMILES": "CS(=O)(=O)Nc1cccc(-c2csc(NC(=O)CSc3nc4nccnc4c(=O)n3CCc3ccccc3)n2)c1", "test": "enzyme activity, inhibitor", "conditions": "10 µM", "measurement": "inhibition", "result": "1%"}
{"SMILES": "FC(F)(F)Oc1cccc(-c2cnc3ccc(-c4ccncc4)nn23)c1", "test": "enzyme activity, inhibitor, radiometric", "conditions": "1 µM", "measurement": "activity vs control", "result": "96%"}
{"SMILES": "COc1cc(Nc2cnc(C#N)c(O[C@H](C)CN(C)C)n2)ncc1-c1cnn(C)c1", "test": "enzyme activity, inhibitor, radiometric", "conditions": "1 µM", "measurement": "remaining activity", "result": "115%"}
{"SMILES": "CC(C)c1ccc(NC(=O)c2cccs2)c(-c2nc3ccccc3[nH]c2=O)c1", "test": "enzyme activity, inhibitor", "conditions": "1 µM", "measurement": "activity vs control", "result": "100%"}
{"SMILES": "CC(C)(C)c1nc2c(s1)c1nc(N)ncc1c1ccc(NS(=O)(=O)c3c(F)cccc3F)c(F)c12", "test": "enzyme activity, inhibitor, radiometric", "conditions": "1 µM", "measurement": "remaining activity", "result": "107%"}
{"SMILES": "O=C1Nc2ccc(Cl)cc2C1=Cc1cc(Cl)c(O)c(Cl)c1", "test": "cell-free assay", "conditions": "0.5 µM", "measurement": "remaining signal", "result": "105%"}
{"SMILES": "Cc1sc(C(=O)NC2COC2)cc1-n1cc(NC(=O)Nc2c(F)cccc2Cl)cn1", "test": "enzyme activity, inhibitor", "conditions": "10 µM", "measurement": "remaining activity", "result": "95.9%"}
{"SMILES": "CC(C)(O)[C@H]1CC[C@H](Nc2ccc3ncc(-c4cccc(C(F)(F)F)c4)n3n2)CC1", "test": "enzyme activity, inhibitor", "conditions": "1 µM", "measurement": "remaining activity", "result": "69.5%"}
{"SMILES": "COc1cc(/C=C/C(=O)CC(=O)/C=C/c2ccc(O)c(OC)c2)ccc1O", "test": "enzyme activity, inhibitor", "conditions": "1 µM", "measurement": "activity vs control", "result": "106%"}
{"SMILES": "Cc1[nH]c(/C=C2\\C(=O)Nc3ccc(F)cc32)c(C)c1C(=O)N[C@H]1CCN(C(=O)N(C)C)C1", "test": "enzyme activity, inhibitor", "conditions": "0.1 µM", "measurement": "remaining activity", "result": "108%"}
{"SMILES": "CNC(=O)c1cc(Oc2ccc(NC(=O)Nc3ccc(Cl)c(C(F)(F)F)c3)cc2)ccn1", "test": "cell-free assay", "conditions": "0.5 µM", "measurement": "remaining signal", "result": "96.8%"}
{"SMILES": "Cc1cc(NC(=O)c2cccc3cc(-c4cccc5[nH]nc(N)c45)ccc23)ccc1F", "test": "enzyme activity, inhibitor", "conditions": "0.1 µM", "measurement": "activity vs control", "result": "95%"}
{"SMILES": "O=C(Nc1cnn(-c2csc(C(=O)NC3COC3)c2)c1)Nc1c(F)cccc1Cl", "test": "enzyme activity, inhibitor", "conditions": "5 µM", "measurement": "remaining activity", "result": "90.7%"}
{"SMILES": "Cc1ccc(C(=O)NCc2ccsc2)cc1C#Cc1cn(C(C)C)c2ncnc(N)c12", "test": "enzyme activity, inhibitor", "conditions": "1 µM", "measurement": "activity vs control", "result": "92%"}
{"SMILES": "Cc1ccc(-n2nc(C(C)(C)C)cc2NC(=O)Nc2ccc(OCCN3CCOCC3)c3ccccc23)cc1", "test": "enzyme activity, inhibitor", "conditions": "10 µM", "measurement": "inhibition", "result": "9%"}
{"SMILES": "COc1cc2ncnc(Nc3ccc(Oc4ccccc4)cc3C)c2cc1OC", "test": "enzyme activity, inhibitor", "conditions": "1 µM", "measurement": "inhibition", "result": "6%"}
{"SMILES": "CCN(CC)CCNC(=O)c1c(C)[nH]c(/C=C2\\C(=O)Nc3ccc(F)cc32)c1C", "test": "enzyme activity, inhibitor", "conditions": "1 µM", "measurement": "remaining activity", "result": "102%"}
{"SMILES": "N#CCCc1ccc2c(c1)-c1[nH]c3ccc([N+](=O)[O-])cc3c1CC(=O)N2", "test": "cell-free assay", "conditions": "0.5 µM", "measurement": "remaining signal", "result": "80.9%"}
{"SMILES": "COc1cc(Cl)c(C(=O)N[C@@H](CN[C@H]2CC[C@@H](N)CC2)Cc2ccc(C#N)cc2)cc1-c1ccc(CN[C@H](C)c2ccc(C)cc2)o1", "test": "enzyme activity, inhibitor", "conditions": "1 µM", "measurement": "remaining activity", "result": "97%"}
